The values that follow come from paper PMC5318329 (Drugs in R&D, 2016).

For data set [1], the system named is IL-6. As to conditions: cited from earlier work.
The format of data set [2] is in vivo, human. As to conditions: intravenous infusion up to 10 mg, 3 consecutive days.
In data set [3] the test system is C-reactive protein (CRP). As to conditions: later time points (e.g. 72 h post dose), all dilmapimod dose levels; cited from earlier work.
The format of data set [4] is in vivo, human. In outline: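 Non-head-injury trauma patients randomised within 24–26 h of injury; daily IV infusion over 4 h or 24 h for 3 days. Plasma sampled pre-dose and serially after the first and third doses. Protein precipitation, then HPLC–MS/MS (LLOQ 0.1 ng/mL, ULOQ 100 ng/mL); NQ set missing, outliers excluded. NONMEM mixed-effects three-compartment model with first-order elimination; BMI power covariate centred at 27.4 kg/m2.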

The mark [5] stands for this setting: final three-compartment population PK model, IV infusion.
Setting [6] is: power model, covariate centred to population mean 27.4 kg/m^2.

SMILES strings stand for the structures.

As to `Cc1cc(F)ccc1-c1nc(NC(CO)CO)nc2c1ccc(=O)n2-c1c(F)cccc1F` [Dilmapimod], the “IL-6 levels relative to placebo (exploratory analyses)” value in data set [1] (24 h post dose, all dilmapimod dose levels) is listed as “trend of lower levels of IL-6”. The “Ratios of IL-6 relative to placebo” value in data set [1] (continuous infusion of 10 mg/24 h, up to 72 h post dose) is reported as “below 1”. For the same compound, the “Overall effect of dilmapimod on IL-6 levels in PK/PD modelling” value in data set [1] (similar PK/PD modelling approach on IL-6 data) was “not revealed”. For the same compound, the Tolerability entry in data set [2] is on record as “generally well tolerated”. Besides, the “CRP levels relative to placebo (exploratory analyses)” value in data set [3] is “trend of lower levels of CRP”. In addition, the “Dose proportionality of plasma concentration” value in data set [4] (IV infusion 3, 7.5 mg over 4 h, 7.5, 10 mg over 24 h) is on record as “increased approximately proportionally to the increase in dose”. The Terminal half-life in data set [4] (calculated based on typical value of CL, Vc, V2, V3, Q1 and Q2) is listed as 16 h. In data set [4] (setting [5]), the “Q1 (inter-compartmental clearance), typical value” was 28.2 L/h; the “Q2 (inter-compartmental clearance), typical value” is 5.7 L/h; the “V2 (volume of distribution of peripheral compartment), typical value” was 35.9 L; the “V3 (volume of distribution of peripheral compartment), typical value” worked out at 115.6 L. The “Vc (volume of distribution of the central compartment), typical value” in data set [4] (setting [5]) was found to be 8.1 L. The “Clearance lower than in typical patient” value in data set [4] (patients with BMI of 23 kg/m^2 (mean - SD) vs typical patient (27.4 kg/m^2)) is “about 21%”. The “Clearance higher than in typical patient” value in data set [4] (patients with BMI of 32 kg/m^2 (mean + SD) vs typical patient (27.4 kg/m^2)) is listed as around 23%. Further, in data set [4] (setting [6]), the “BMI covariate on CL (power model exponent)” value was 1.36 and the “BMI covariate on Q2 (power model exponent)” value worked out at 2.42. Moreover, the “Vss (steady-state volume of distribution) = Vc + V2 + V3” value in data set [4] (sum of Vc, V2 and V3 of the final population PK model) is listed as 160 L.
